Laboratory results taken from PMC7983942 (Clinical Pharmacology and Therapeutics, 2020).
Where a chain is given by its changes, count along the chain named. Values belong to the compound of their own block, whether it stands above or below them.

Assays:
Format in all cases: in vitro ADME
[1] = target: T1, OATP1B1*14 (Homo sapiens, UniProt Q9Y6L6, N130D/P155T); assay: Uptake into OATP1B1 variant-transfected vs wild-type HEK293 cells; conditions: substrate 1 µM; for Uptake ratio as percentage of OATP1B1*14 in the same experiment: OATP1B1*14 (reference); for Uptake ratio (vs. wild‐type HEK293 cells): OATP1B1*14, 2 minutes
T1 sequence (Q9Y6L6 1-691 N130D/P155T): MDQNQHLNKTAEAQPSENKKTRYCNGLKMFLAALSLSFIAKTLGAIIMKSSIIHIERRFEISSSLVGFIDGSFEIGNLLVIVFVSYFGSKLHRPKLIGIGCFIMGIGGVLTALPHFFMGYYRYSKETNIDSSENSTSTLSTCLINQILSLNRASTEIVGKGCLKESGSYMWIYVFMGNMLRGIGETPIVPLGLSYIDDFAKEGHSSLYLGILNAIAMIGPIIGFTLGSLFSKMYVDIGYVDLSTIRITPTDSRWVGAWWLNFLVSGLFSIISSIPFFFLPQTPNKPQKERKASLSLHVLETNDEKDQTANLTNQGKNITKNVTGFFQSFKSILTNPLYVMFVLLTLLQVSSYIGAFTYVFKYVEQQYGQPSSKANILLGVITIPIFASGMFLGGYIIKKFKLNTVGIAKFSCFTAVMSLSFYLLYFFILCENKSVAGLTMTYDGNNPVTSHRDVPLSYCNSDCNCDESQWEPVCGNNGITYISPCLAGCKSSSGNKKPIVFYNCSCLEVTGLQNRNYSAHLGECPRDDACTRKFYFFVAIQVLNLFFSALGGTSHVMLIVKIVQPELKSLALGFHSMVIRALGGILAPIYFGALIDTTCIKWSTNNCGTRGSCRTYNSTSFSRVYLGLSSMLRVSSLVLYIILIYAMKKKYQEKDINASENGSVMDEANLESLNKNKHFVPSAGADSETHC

[2] = target: T2, OATP1B1*1A (Homo sapiens, UniProt Q9Y6L6); assay: Uptake into transporter-transfected vs wild-type HEK293 cells; conditions: experiment 3, substrate 1 µM, 2 minutes
T2 sequence (Q9Y6L6 1-691): T1 sequence (Q9Y6L6 1-691 N130D/P155T) with D130N, T155P
Method in brief: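 HEK293 cells stably transfected with OATP1B1*1A, OATP1B3 or OATP2B1, plus wild-type cells, were seeded on poly-D-lysine plates. Culture was 48 h at 37°C in DMEM with 10% FBS, pyruvate, nonessential amino acids and GlutaMAX. Test compound was 1 µM for 2 min; rosuvastatin probe was 1 µM over 2–4 min. Cells were washed four times in ice-cold buffer and lysed in methanol with internal standard. Readouts were uptake ratio versus wild-type and glucuronide/probe ratio of ratios; mean ± SD, n=3 in one experiment.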

[3] = target: T3, OATP1B1*5 (Homo sapiens, UniProt Q9Y6L6, V174A); assay: Uptake into OATP1B1 variant-transfected vs wild-type HEK293 cells; conditions: for Uptake ratio (vs. wild‐type HEK293 cells): 2 minutes
T3 sequence (Q9Y6L6 1-691 V174A): T1 sequence (Q9Y6L6 1-691 N130D/P155T) with D130N, T155P, V174A
Method in brief: (§1)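 HEK293 cells stably expressing an OATP1B1 variant, alongside wild-type HEK293, were seeded at 0.5–1.2 × 10⁵ cells/well on poly-D-lysine plates. They grew 48 h at 37°C and 5% CO₂ in DMEM with 10% FBS, 1% pyruvate, nonessential amino acids and GlutaMAX. Substrate was 1 µM (0.5 µM where footnoted) for 2 min, then four ice-cold buffer washes and methanol lysis with internal standard. Uptake ratio (transfected/wild-type) is expressed as % of OATP1B1*14 in the same experiment; n=3 determinations.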

[4] = target: T4, OATP1B1*15 (Homo sapiens, UniProt Q9Y6L6, N130D/V174A); assay: as above; conditions: for Uptake ratio (vs. wild‐type HEK293 cells): 2 minutes
T4 sequence (Q9Y6L6 1-691 N130D/V174A): T1 sequence (Q9Y6L6 1-691 N130D/P155T) with T155P, V174A
Method in brief: as §1

[5] = target: T5, OAT2 (Homo sapiens, UniProt Q9Y694); assay: Uptake into transporter-transfected vs wild-type HEK293 cells; conditions: cyclic guanosine monophosphate 0.5 µM, two to four minutes
T5 sequence (Q9Y694 1-548): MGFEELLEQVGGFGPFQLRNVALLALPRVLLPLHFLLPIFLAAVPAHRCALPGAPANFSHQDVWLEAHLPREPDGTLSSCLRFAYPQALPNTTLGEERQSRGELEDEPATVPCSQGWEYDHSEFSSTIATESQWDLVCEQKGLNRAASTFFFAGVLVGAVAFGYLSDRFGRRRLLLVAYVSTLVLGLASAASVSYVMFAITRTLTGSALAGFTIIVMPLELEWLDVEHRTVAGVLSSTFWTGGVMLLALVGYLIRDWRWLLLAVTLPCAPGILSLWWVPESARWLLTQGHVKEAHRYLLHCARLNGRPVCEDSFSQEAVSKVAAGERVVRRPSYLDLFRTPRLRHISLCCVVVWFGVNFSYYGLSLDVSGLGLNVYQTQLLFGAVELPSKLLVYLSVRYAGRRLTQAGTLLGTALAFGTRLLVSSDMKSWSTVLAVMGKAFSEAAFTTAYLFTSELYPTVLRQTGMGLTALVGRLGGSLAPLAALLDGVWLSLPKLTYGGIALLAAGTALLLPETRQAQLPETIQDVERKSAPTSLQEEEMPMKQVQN
Method in brief: (§2)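 Transfected HEK293 lines were OAT2 and OCT1, each run against wild-type cells, seeded on poly-D-lysine plates. Culture was 48 h at 37°C in DMEM with 10% FBS plus 1% gentamycin, 1% sodium pyruvate and 50 µg/mL hygromycin B. Probes were cyclic GMP 0.5 µM (OAT2) and metformin 20 µM (OCT1), over 2–4 min; test compound was 1 µM for 2 min. After four ice-cold washes and methanol lysis, the uptake ratio versus wild-type and the ratio of ratios were derived; n=3 in one experiment.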

[6] = target: T6, OCT1 (Homo sapiens, UniProt O15245); assay: as above; conditions: metformin 20 µM, two to four minutes
T6 sequence (O15245 1-554): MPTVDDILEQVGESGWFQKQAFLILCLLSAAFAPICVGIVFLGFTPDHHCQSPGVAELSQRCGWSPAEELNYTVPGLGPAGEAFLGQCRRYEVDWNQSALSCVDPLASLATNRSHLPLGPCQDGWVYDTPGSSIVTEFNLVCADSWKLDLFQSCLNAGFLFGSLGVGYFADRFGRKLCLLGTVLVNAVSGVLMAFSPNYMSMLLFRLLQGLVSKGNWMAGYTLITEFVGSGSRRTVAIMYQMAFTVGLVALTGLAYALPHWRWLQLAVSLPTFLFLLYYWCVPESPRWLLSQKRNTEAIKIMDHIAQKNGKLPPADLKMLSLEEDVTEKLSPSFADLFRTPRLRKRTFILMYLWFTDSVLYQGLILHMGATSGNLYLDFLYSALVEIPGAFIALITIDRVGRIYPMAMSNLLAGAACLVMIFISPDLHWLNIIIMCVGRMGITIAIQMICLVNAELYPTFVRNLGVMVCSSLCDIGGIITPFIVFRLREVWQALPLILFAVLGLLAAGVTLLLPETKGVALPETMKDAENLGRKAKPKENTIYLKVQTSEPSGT
Method in brief: as §2

Uptake ratio as percentage of OATP1B1*14 in the same experiment ([1]; experiment 1): 100%
Uptake ratio as percentage of OATP1B1*14 in the same experiment ([1]; experiment 2): 100%
Uptake ratio (vs. wild‐type HEK293 cells) ([1]; experiment 1): 3.2 ± 0.1
Uptake ratio (vs. wild‐type HEK293 cells) ([1]; experiment 2): 3.1 ± 0.1
Uptake ratio (vs. wild‐type HEK293 cells) ([1]; experiment 3): 4.4 ± 0.1
Uptake ratio (vs. wild‐type HEK293 cells) [2]: 2.7 ± 0.1
Uptake ratio as percentage of OATP1B1*14 in the same experiment ([3]; experiment 1, substrate 1 µM): 56%
Uptake ratio (vs. wild‐type HEK293 cells) ([3]; experiment 1, substrate 1 µM): 1.8 ± 0.2
Uptake ratio as percentage of OATP1B1*14 in the same experiment ([3]; experiment 2, substrate 1 µM): 61%
Uptake ratio (vs. wild‐type HEK293 cells) ([3]; experiment 2, substrate 1 µM): 1.9 ± 0.1
Uptake ratio as percentage of OATP1B1*14 in the same experiment ([4]; experiment 1, substrate 1 µM): 47%
Uptake ratio (vs. wild‐type HEK293 cells) ([4]; experiment 1, substrate 1 µM): 1.5 ± 0.1
Uptake ratio as percentage of OATP1B1*14 in the same experiment ([4]; experiment 2, substrate 1 µM): 48%
Uptake ratio (vs. wild‐type HEK293 cells) ([4]; experiment 2, substrate 1 µM): 1.5 ± 0.1
Compound: CC(C)n1c(/C=C/C(O)CC(O)CC(=O)O)c(-c2ccc(F)cc2)c2ccccc21 (stereo not shown) [Fluvastatin, fluvastatin]

Uptake ratio (vs. wild‐type HEK293 cells), probe [5]: 23.6 ± 0.58
Compound: Nc1nc2c(ncn2[C@@H]2O[C@@H]3COP(=O)(O)O[C@H]3[C@H]2O)c(=O)[nH]1 [cyclic guanosine monophosphate]

Uptake ratio (vs. wild‐type HEK293 cells), probe [6]: 15.4 ± 1.06
Compound: CN(C)C(=N)N=C(N)N [metformin]
